Laboratory results reported in PMC4002122 (Chemical Research in Toxicology, 2014).

Assays:
UGT2B4 = biological target: T1, UGT2B4 (Homo sapiens, UniProt P06133); assay: Screening of recombinant UGT2B4 for glucuronidation activity; assay type: in vitro ADME; settings: 250 μM substrate, 5 μg protein, 60 min, 37 °C
T1 sequence (P06133 24-528): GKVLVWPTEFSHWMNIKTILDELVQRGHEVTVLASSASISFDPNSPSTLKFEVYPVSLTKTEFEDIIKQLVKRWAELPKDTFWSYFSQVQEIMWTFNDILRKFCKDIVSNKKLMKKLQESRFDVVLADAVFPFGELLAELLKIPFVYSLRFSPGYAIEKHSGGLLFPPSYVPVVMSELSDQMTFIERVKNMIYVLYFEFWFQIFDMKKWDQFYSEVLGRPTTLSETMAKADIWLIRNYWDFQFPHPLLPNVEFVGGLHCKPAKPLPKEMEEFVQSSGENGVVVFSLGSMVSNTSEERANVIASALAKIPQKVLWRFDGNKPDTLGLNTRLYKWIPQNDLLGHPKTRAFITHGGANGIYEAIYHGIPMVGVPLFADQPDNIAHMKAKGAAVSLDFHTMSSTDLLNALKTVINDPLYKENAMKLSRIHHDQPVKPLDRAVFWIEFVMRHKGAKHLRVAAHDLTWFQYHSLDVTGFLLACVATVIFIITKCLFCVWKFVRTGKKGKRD
How it was run: (§1)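 UGT1A1, 1A3, 1A4 and 1A6–1A10 were His-tagged and expressed in baculovirus-infected Sf9 cells; UGT2B4, 2B7, 2B15 and 2B17 were commercial membranes run per supplier protocol. 5 μg membrane protein with 250 μM substrate, 2 mM UDP-GlcUA, Tris–HCl pH 7.4, MgCl2, saccharolactone, 2% DMSO; 37 °C, 60 min; no-substrate controls. Products measured by HPLC-UV/vis; β-glucuronidase hydrolysis separated O- from carboxyl glucuronides.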

UGT2B17 = biological target: T2, UGT2B17 (Homo sapiens, UniProt O75795); assay: Screening of recombinant UGT2B17 for glucuronidation activity; assay type: in vitro ADME; settings: 250 μM substrate, 5 μg protein, 60 min, 37 °C
T2 sequence (O75795 24-530): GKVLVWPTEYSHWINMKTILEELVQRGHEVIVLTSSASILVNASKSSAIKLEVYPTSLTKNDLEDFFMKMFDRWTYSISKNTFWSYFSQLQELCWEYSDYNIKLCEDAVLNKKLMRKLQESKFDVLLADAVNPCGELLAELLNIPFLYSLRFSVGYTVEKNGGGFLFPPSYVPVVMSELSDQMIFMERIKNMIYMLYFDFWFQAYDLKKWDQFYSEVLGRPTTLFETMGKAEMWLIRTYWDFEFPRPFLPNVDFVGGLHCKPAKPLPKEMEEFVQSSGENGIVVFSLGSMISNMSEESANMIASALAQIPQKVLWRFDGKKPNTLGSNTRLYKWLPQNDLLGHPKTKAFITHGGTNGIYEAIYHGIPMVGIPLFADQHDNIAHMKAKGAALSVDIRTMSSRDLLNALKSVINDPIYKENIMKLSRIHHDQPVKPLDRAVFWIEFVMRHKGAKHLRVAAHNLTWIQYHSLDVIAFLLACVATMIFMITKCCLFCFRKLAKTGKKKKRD
How it was run: as §1

[1] = Glucuronidation by human hepatic microsomes; assay type: in vitro ADME; settings: 60 min, 50 μg of human liver proteins, 0.25 mM substrate, 3 mM UDP-GlcUA
How it was run: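 Microsomes from individual human livers (10 donors), a pooled liver sample and hepatosomes, or from intestines (13 donors). Substrate dried from ethanol, redissolved in DMSO and sonicated. Incubated 37 °C, 60 min; ethanol stop, centrifuged. Glucuronides measured by reversed-phase HPLC-UV; nmol/mg/min, median and range.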

tubulin = settings: cited from earlier work

| SMILES | glucuronidation activity (glucuronide formed) (UGT2B4) | glucuronidation activity (glucuronide formed) (UGT2B17) | metabolism with human liver microsomes [1] | antitubulin activity (tubulin) |
| --- | --- | --- | --- | --- |
| COc1cc(/C=C/c2cc([N+](=O)[O-])c(O)c([N+](=O)[O-])c2)cc(OC)c1 [DNR-1, (E)-4-(3,5-dimethoxystyryl)-2,6-dinitrophenol] | No activity | No activity | not metabolized | – |
| COc1ccc(/C=C(/C(=O)O)c2cc(OC)c(OC)c(OC)c2)cc1O [NI-12a, (E)-3-(3-hydroxy-4-methoxyphenyl)-2-(3,4,5-trimethoxyphenyl)acrylic acid] | – | – | – | effective antitubilin agent |
| COc1ccc(C=Cc2cc(OC)cc(OC)c2/C=N/O)cc1 [NI-ST-05, (E)-2,4-dimethoxy-6-(4-methoxystyryl)benzaldehyde oxime] | inactive | inactive | – | – |
